# Bioassay records (PubChem BioAssay)
# HTRA1 inh: HTRA1 serine protease inhibitors, primary screen, biochemical, fluorescence polarization, HTS. recombinant HTRA1, FP-rhodamine activity-based probe. inhibition, % at 5.96 µM. hit rate 0.5% among 340,000. AID 504803, 2011; in the data active = inhibition above about 36%;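 also: 0% = enzyme with DMSO and 100% = wells lacking enzyme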
# PRMT1 inh: PRMT1 methyltransferase inhibitors, primary screen, biochemical, fluorescence polarization; inhibition, % at 2.79 µM; hit rate 1.3% among 370,000; recombinant PRMT1, activity-based probe fluorescence polarization;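 active = inhibition above about 21% made by adding two undisclosed values, limit read from the data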
# ABHD4 inh: ABHD4 inhibitors, primary screen, biochemical, fluorescence polarization, mouse; inhibition, % at 8.92 µM; hit rate 0.54% among 370,000; AID 720543, 2013; purified mABHD4, FP-Rh probe fluorescence polarization; (Lyso)-N-acylphosphatidylethanolamine lipase (Mus musculus), Q8VD66;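 active = inhibition exceeding the mean over every tested compound plus 3 SD, cut at about 30% in these data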;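 also: 0% = plate median of compound wells and 100% = S159A mutant with DMSO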
# Target sequence (Q8VD66 whole entry, looked up): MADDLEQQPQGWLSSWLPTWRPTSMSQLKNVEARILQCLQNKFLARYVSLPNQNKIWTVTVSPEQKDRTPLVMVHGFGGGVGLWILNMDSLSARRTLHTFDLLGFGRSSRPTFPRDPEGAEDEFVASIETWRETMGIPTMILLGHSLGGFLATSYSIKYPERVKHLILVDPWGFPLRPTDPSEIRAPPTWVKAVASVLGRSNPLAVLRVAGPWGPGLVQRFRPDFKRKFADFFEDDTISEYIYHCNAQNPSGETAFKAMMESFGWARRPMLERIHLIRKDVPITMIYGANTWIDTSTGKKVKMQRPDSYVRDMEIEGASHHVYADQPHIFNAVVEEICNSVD
#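 Test system: mABHD4 protein | Buffer or medium: HEPES pH 7.0 buffer, 150 mM NaCl, 0.01% Pluronic F-127 | Probe or stimulus: FP-Rh fluorescent activity-based probe, added after compound pre-incubation | Timing: Pre-incubation 45 min, probe exposure 60 min, at 25 °C | Technique: Fluorescence polarization, excitation 525 nm, emission 598 nm, BODIPY TMR filters | Repeats: Single well per compound (singlicate)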
# LEDGF integ inh: blockers of LEDGF/p75-dependent integrase strand transfer – biochemical, TR-FRET, high throughput, primary screen | HIV-1 integrase (with human LEDGF/p75) | TR-FRET IN-LEDGF/p75 DNA integration, Eu/Cy5 | inhibition, % at 3.7 µM | hit rate 0.64% among 370,000 | AID 743269, 2014;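 active = inhibition above the screen-wide mean plus 3 SD, cut at about 13% in these data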;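 also: signal is the Cy5 over europium emission ratio at 671 and 618 nm; 0% = plate median of compound wells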
# DAGLB inhibitor: DAGLB lipase inhibitors, primary screen, biochemical, fluorescence, HTS; Diacylglycerol lipase-beta (Homo sapiens), Q8NCG7; HEK293T DAGLB membrane lysate, EnzChek fluorogenic substrate; inhibition, % at 5.17 µM; hit rate 0.059% among 340,000; AID 504411, 2011; in the data active = inhibition above about 34%;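 also: 0% = enzyme with vehicle and 100% = wells lacking enzyme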
# rCAG RNA binder: binders of r(CAG) RNA repeats, primary screen, biochemical, fluorescence | r(CAG) RNA repeat, TO-PRO-1 dye displacement fluorescence | inhibition, % at 3 µM | hit rate 1.3% among 370,000;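 active = inhibition above the plate cutoff, the mean of all test compounds on that plate plus 3 SD, cut at about 35% in these data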;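 also: 0% = DMSO alone and 100% = 100 µM mitoxantrone as full dye displacement; higher means more dye released from RNA so lower well fluorescence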
# IN multimer act: HIV-1 IN multimer formation enhancers, counter-screen for LEDGF/p75 integration inhibitor project, biochemical, TR-FRET. shares compounds with LEDGF integ inh. TR-FRET HIV-1 integrase multimerization. activation, % at 7.7 µM. hit rate 17% among 2,000; in the data active = activation above about 8.9%
# TR-FRET interf: TR-FRET optical interference artefacts, confirmation, artefact control for LEDGF/p75-dependent integration inhibitor project, biochemical, HIV-1 IN multimerization | shares compounds with LEDGF integ inh | TR-FRET optical interference counterscreen | inhibition, % at 7.7 µM | 2,000 tested, under 10 active | AID 1053135, 2014;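 active = inhibition above the mean over all tested compounds plus 3 SD, which no compound reached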;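 also: 0% = integrase with antibodies and DMSO and 100% = antibodies without integrase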
# IN-LEDGF confirm: inhibitors of HIV-1 IN-LEDGF/p75 DNA integration, confirmation, biochemical, TR-FRET; shares compounds with LEDGF integ inh; inhibition, % at 3.7 µM; hit rate 36% among 2,000; TR-FRET LEDGF/p75-dependent HIV-1 integration; in the data active = inhibition above about 14%
# * hit, by the source's call; . = no result shown. An excerpt weighted towards active compounds, which were near 3.2% of everything screened.
SMILES,HTRA1 inh,PRMT1 inh,ABHD4 inh,LEDGF integ inh,DAGLB inhibitor,rCAG RNA binder,IN multimer act,TR-FRET interf,IN-LEDGF confirm
CC1Cn2c(CCc3ccccc3)nnc2S1 (configuration not stated),4,3,-3,23*,1,-1,0,-1,-6
CCc1ccc(CN2CCC(CO)(CC3CCCCO3)CC2)o1 (configuration not stated),1,-5,-10,13*,0,-2,0,2,1
CC1C(=O)N(Cc2cn(Cc3ccco3)nn2)CCS(=O)(=O)N1Cc1ccc(-c2cccnc2)cc1 (configuration not stated),.,16,-1,17*,.,27,5,-24,13
O=C1CCCC2=C1C(c1ccco1)Nc1ccc3ccccc3c12 (configuration not stated),15,44*,25,33*,2,34,4,-19,53*
O=C1CC(c2ccc(O)c(O)c2)Oc2cc(O)cc(O)c21 (configuration not stated),27,-4,23,13*,3,7,3,-13,23*
COc1ccc(-c2ccnc3nc(-n4cccc4)nn23)cc1,-18,-1,-21,3,-2,13,.,.,.
Cc1cc(Nc2nc3ccccc3nc2Cl)n(-c2ccc([N+](=O)[O-])cc2)n1,-14,2,1,82*,0,-3,0,-2,-1
O=[N+]([O-])c1ccc2c(c1)nc1n2CCN(c2ccccc2)C1,-25,6,2,17*,8,12,0,-1,7
O=C(CSc1nc2ccccc2o1)N1CCOCC1,6,-7,2,2,-1,-2,.,.,.
CC(=O)c1ccc(NC(=S)NCCc2ccc(S(N)(=O)=O)cc2)cc1,9,-2,-3,1,1,3,.,.,.
COc1ccccc1Nc1cc2cc(Br)ccc2c(=O)[nH]1,0,5,11,21*,-15,14,6,-23,73*
O=C(/C=C/c1ccc(Cl)c(Cl)c1)NC1=NCCS1,-5,11,-11,28*,0,8,1,-3,6
CC(C)CNC(=O)COC(=O)c1c2c(nc3ccccc13)/C(=C\c1cccs1)CC2,-41,7,-1,5,-7,20,.,.,.
Cc1ccc(/C=C/C(=O)NCc2cccs2)cc1,-2,-4,-10,3,-13,0,.,.,.
COC(=O)\C(C(C)=O)=C(/C=C/C=C/N(C)C)N(C)C,-3,6,11,34*,1,6,1,-5,10
CS/C(=N\S(=O)(=O)c1cccs1)Nc1ccc(N2CCOCC2)cc1,-3,0,4,-2,-2,0,.,.,.
Cn1c(SCC(=O)c2ccccc2)nnc1C1COc2ccccc2O1 (configuration not stated),8,6,-2,-8,1,-2,.,.,.
Cc1ccc(C)c(S(=O)(=O)Nc2ccc(S(=O)(=O)Nc3ncccn3)cc2)c1,-5,0,-2,3,-1,1,.,.,.
CC(C)(C)c1ccc(-c2nnc(N)o2)cc1,5,-5,5,4,0,0,.,.,.
C[C@@]12C(=O)N(c3cccc(Cl)c3)C(=O)N1[C@@H]1c3ccccc3OC[C@@H]1[C@H]2c1ccccc1,-22,-2,-10,34*,-8,5,1,-6,1
CC1=N/C(=C/c2cc(Br)cc(Br)c2O)C(=O)O1,0,-3,3,-6,-1,2,.,.,.
